The values that follow come from ChEMBL document CHEMBL2390922, “Synthesis and biological evaluation of sulforaphane derivatives as potential antitumor agents” (Eur J Med Chem, 2013).

In one test the test system is HepG2. Kind of test: Cytotoxicity against human HepG2 cells after 72 hrs by MTT assay. Format: functional, cell-based. As to conditions: HepG2, 72 h. In a few lines: (§1)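 Cells were grown in RPMI-1640 or DMEM with 10% NBS or FBS and 100 U/mL penicillin, at 37 °C under 5% CO₂. After 72 h with a range of compound concentrations, MTT was added for a further 4 h at 37 °C. Formazan was dissolved in DMSO and absorbance read at 570 and 630 nm. Assays ran in triplicate across three independent experiments, and IC₅₀ was calculated for 50% loss of viability.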
On the technique in general: Formazan colour is commonly taken as a measure of viable cells.

The subject of another test is MCF7. Kind of test: Cytotoxicity against human MCF7 cells after 72 hrs by MTT assay. The format is functional, cell-based. As to conditions: MCF7, 72 h. In a few lines: as §1
The subject of a further test is HCT-116. Kind of test: Cytotoxicity against human HCT116 cells after 72 hrs by MTT assay. As to conditions: HCT-116, 72 h. The format is functional, cell-based. The essentials: as §1
The nature of test [1]: Cytotoxicity against human SH-SY5Y cells after 72 hrs by MTT assay. The format is functional, cell-based. The essentials:
as §1

The subject of the next test is Vero. Kind of test: Cytotoxicity against African green monkey Vero cells after 72 hrs by MTT assay. Format: cell-based. As to conditions: Chlorocebus sabaeus.
Another test deals with A549. Kind of test: Cytotoxicity against human A549 cells after 72 hrs by MTT assay. As to conditions: A549, 72 h. The format is functional, cell-based. In a few lines:
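After 72 h with a range of compound concentrations, MTT was added for a further 4 h at 37 °C. Formazan was dissolved in DMSO and absorbance read at 570 and 630 nm. Assays ran in triplicate across three independent experiments, and IC₅₀ was calculated for 50% loss of viability.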

In general, IC50 refers to the concentration needed to halve the response being measured. Take `[O-][S+](CCCN=C=S)Cc1ccccc1` (stereo not given): the IC50 was 9.84 µM with HepG2; 7.92 µM in the test on MCF7; 15.6 µM with HCT-116; 8.89 µM in test [1]; 10.1 µM in the test on Vero; 11.8 µM with A549.

In the case of `[O-][S+](CCCCN=C=S)Cc1cccs1` (stereo not given), the IC50 in the test on HepG2 was 3.82 µM; in the test with MCF7 it was 4.14 µM; in the test on HCT-116, 3.21 µM; in test [1], 5.31 µM; in the test on Vero it was 6.22 µM; in the test on A549, 8.41 µM.

In the case of `S=C=NCCCCSCc1ccccc1`, the IC50 in the test with HepG2 turned out to be 12.6 µM; in the test with MCF7, 38.3 µM; in the test with HCT-116 it was 41.5 µM; in test [1] it was 20.7 µM; in the test with Vero, 24.9 µM; in the test on A549, 51.3 µM.

For the molecule `CC[S+]([O-])CCCCN=C=S` (stereo not given), the IC50 is 5.35 µM with HepG2; 8.26 µM in the test on MCF7; 3.85 µM in the test with HCT-116; 9.81 µM in test [1]; 7.9 µM in the test with Vero; 10.2 µM in the test with A549.

`[O-][S+](CCCCCN=C=S)Cc1ccccc1` (stereo not given): the IC50 in the test on HepG2 was found to be 3.91 µM; with MCF7, 3.83 µM; with HCT-116 it was 5.19 µM; in test [1], 7.01 µM; in the test on Vero, 5.85 µM; in the test on A549, 6.21 µM.

In the case of `[O-][S+](CCCCN=C=S)Cc1ccco1` (stereo not given), the IC50 came out at 3.86 µM in the test with HepG2; 5.68 µM in the test on MCF7; 3.47 µM in the test with HCT-116; 7.79 µM in test [1]; 5.25 µM in the test on Vero; 5.64 µM in the test on A549.

As to `[O-][S+](CCCCN=C=S)Cc1ccccn1` (stereo not given), the IC50 in the test on HepG2 was determined as 5.35 µM; in the test with MCF7, 6.89 µM; in the test on HCT-116, 3.72 µM; in test [1] it was 7.83 µM; with Vero it was 7.65 µM; in the test on A549, 8.33 µM.

`CC(C)[S+]([O-])CCCCCN=C=S` (stereo not given): the IC50 in the test with HepG2 is 3.69 µM; in the test with MCF7 it was 6.78 µM; with HCT-116, 3.42 µM; in test [1], 8.62 µM; with Vero, 10.3 µM; with A549, 7.75 µM.

As to `O=[N+]([O-])c1ccc(C[S+]([O-])CCCCN=C=S)cc1` (stereo not given), the IC50 in the test with HepG2 is 3.18 µM; in the test with MCF7, 7.77 µM; in the test on HCT-116, 2.83 µM; in test [1] it was 7.23 µM; in the test with Vero, 3.36 µM; in the test with A549, 14.3 µM.

For the molecule `CCCC[S+]([O-])CCCCN=C=S` (stereo not given), the IC50 in the test on HepG2 came to 5.93 µM; with MCF7, 5.84 µM; in the test with HCT-116 it was 2.81 µM; in test [1], 6.47 µM; in the test on Vero, 5.15 µM; in the test with A549, 9.56 µM.

`CC(C)[S+]([O-])CCCCCCN=C=S` (stereo not given): the IC50 in the test with HepG2 was 7.82 µM; with MCF7, 9.76 µM; in the test on HCT-116 it was 9.46 µM; in test [1], 7.82 µM; in the test on Vero, 7.31 µM; in the test on A549 it was 12 µM.

As to `[O-][S+](CCCCN=C=S)C1CCCC1` (stereo not given), the 50% inhibitory concentration (IC50) in the test with HepG2 stood at 3.64 µM; in the test on MCF7 it was 4.45 µM; with HCT-116, 3.14 µM; in test [1] it was 7.14 µM; in the test on Vero it was 4.6 µM; in the test with A549, 10.1 µM.

Consider `CC(C)[S+]([O-])CCCN=C=S` (stereo not given), for which the IC50 turned out to be 7.14 µM in the test with HepG2; 7.93 µM in the test with MCF7; 15.9 µM with HCT-116; 18.1 µM in test [1]; 8.25 µM in the test on Vero; 16.7 µM with A549.

As for `O=S(=O)(CCCCN=C=S)Cc1ccccc1`, the IC50 in the test with HepG2 was 8.49 µM; with MCF7, 7.55 µM; with HCT-116, 6.28 µM; in test [1], 4.78 µM; in the test on Vero, 7.17 µM; with A549 it was 8.89 µM.

Regarding `COc1ccc(C[S+]([O-])CCCCN=C=S)cc1` (stereo not given), the IC50 amounted to 4.62 µM with HepG2; 8.89 µM in the test on MCF7; 5.46 µM in the test with HCT-116; 2.79 µM in test [1]; 3.71 µM with Vero; 32.5 µM in the test with A549.

For `CC(C)C[S+]([O-])CCCCN=C=S` (stereo not given), the IC50 stood at 2.16 µM with HepG2; 3.66 µM with MCF7; 2.06 µM with HCT-116; 5.7 µM in test [1]; 4.98 µM in the test with Vero; 9.09 µM with A549.

On to `CC(C)[S+]([O-])CCCCN=C=S` (stereo not given), for which the IC50 in the test with HepG2 came to 2.05 µM; in the test with MCF7, 8.82 µM; with HCT-116, 3.74 µM; in test [1] it was 9.42 µM; with Vero, 10.4 µM; in the test on A549, 10.4 µM.

On to `O=c1[nH]cc(F)c(=O)[nH]1` [FLUOROURACIL], for which the IC50 was determined as 10.1 µM in the test on MCF7, 3.24 µM in the test with HCT-116, 0.97 µM in test [1] and 9.71 µM with Vero.

For the molecule `[O-][S+](CCCCN=C=S)CCc1ccccc1` (stereo not given), the IC50 with HepG2 was 6.97 µM; in the test with MCF7, 9.33 µM; in the test with HCT-116 it was 8.02 µM; in test [1], 5.6 µM; with Vero it was 6.82 µM; in the test on A549 it was 10.2 µM.

Consider `[O-][S+](CCCCN=C=S)c1ccccc1` (stereo not given), for which the IC50 came out at 6.34 µM with HepG2; 7.05 µM in the test with MCF7; 4.53 µM in the test with HCT-116; 8.75 µM in test [1]; 4.33 µM in the test with Vero; 23.8 µM with A549.

Take `CCC[S+]([O-])CCCCN=C=S` (stereo not given): the IC50 was 3.91 µM with HepG2; 5.96 µM in the test with MCF7; 3.95 µM in the test on HCT-116; 7.66 µM in test [1]; 5.64 µM in the test with Vero; 10.7 µM with A549.

For `[O-][S+](CCCCCCN=C=S)Cc1ccccc1` (stereo not given), the IC50 was 6.17 µM with HepG2; 5.49 µM in the test on MCF7; 11.6 µM in the test on HCT-116; 7.63 µM in test [1]; 4.33 µM in the test on Vero; 14.7 µM in the test on A549.
